Experimental data published in ChEMBL document CHEMBL1165991, “Synthesis and in vitro evaluation of novel 1,2,4-triazine derivatives as neuroprotective agents” (Bioorg Med Chem, 2010).
The source made the active and inactive calls. The calls are words filed in the database; no cut-off is given here.

How the values were obtained:
[1] = test system: PC-12; test: Neuroprotective activity in differentiated rat PC12 cells assessed as decrease of H2O2-induced cleaved caspase 3 level treated 3 hrs before H2O2 challenge measured after 24 hrs by Western blot relative to untreated control; type: functional
How it was run: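 PC12 cells grown in DMEM with 10% FBS at 37 °C, 5% CO2, and differentiated with NGF (50 ng/ml) every other day for 6 days. Pretreated 3 h with compound, then H2O2 (150 μM) added with compound for 24 h. Twenty μg protein run on 12% SDS-PAGE and blotted for cleaved caspase-3, reprobed for β-actin. ECL detection, densitometry ratio, median of three independent experiments.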

[2] = test system: PC-12; test: Neuroprotective activity in differentiated rat PC12 cells assessed as inhibition of H2O2-induced NF-kappaB nucleus accumulation treated 3 hrs before H2O2 challenge measured after 24 hrs by Western blot relative to untreated control; type: functional
How it was run: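 Differentiated PC12 cells were pretreated 3 h with compound, then given H2O2 150 μM for 24 h. Nuclear protein (20 μg) was run on 12% SDS–PAGE, blotted to PVDF, probed with anti-NF-κB and reprobed for β-actin, with ECL detection. Band densities were taken as a ratio; median of three independent experiments.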

[3] = test system: PC-12; test: Neuroprotective activity in differentiated rat PC12 cells assessed as protection against H2O2-induced apoptosis at 10 uM treated 3 hrs before H2O2 challenge measured after 24 hrs by acridine orange/ethidium bromide double staining method; type: functional
How it was run: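 NGF-differentiated PC12 cells were pretreated with compound, then given H2O2 150 μM for 24 h. Cells were harvested, washed in PBS and set to 10^6/ml, then stained with AO/EB (1:1, final 100 μg/ml). Fluorescence microscopy scored viable, early or late apoptotic, and necrotic nuclei in 10 random fields; three repeats.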

[4] = test system: PC-12; test: Neuroprotective activity in rat undifferentiated PC12 cells assessed as protection against H2O2-induced cell death at 10 uM treated 3 hrs before H2O2 challenge measured after 24 hrs by MTT assay relative to control; type: functional
How it was run: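 Undifferentiated rat PC12 cells, grown in DMEM with 10% FBS and penicillin–streptomycin at 37 °C, 5% CO2, were seeded in 96-well plates. They were pretreated 3 h with compounds (0.5–20 µM), then exposed to H2O2 for 24 h. Viability was read by MTT reduction, formazan dissolved in DMSO, A550, as % of control; mean ± S.D., n = 3.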

[5] = test system: PC-12; test: Cytotoxicity against rat differentiated PC12 cells at 0.5 to 20 uM after 24 hrs by MTT assay; type: cell-based; conditions: pc-12, 24 h
How it was run: (§1)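 PC12 cells grown in DMEM with 10% FBS and penicillin–streptomycin at 37 °C, 5% CO2. Differentiated cells were primed with NGF 50 ng/ml every other day for 6 days; undifferentiated cells had no NGF. Compound 0.5–20 μM without H2O2; MTT read at 24 h. Formazan dissolved in DMSO, A550 as % of control; mean ± S.D., n = 3.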

[6] = test system: PC-12; test: Cytotoxicity against rat undifferentiated PC12 cells at 0.5 to 20 uM after 24 hrs by MTT assay; type: cell-based; conditions: pc-12, 24 h; how it was run: as §1
[7] = test system: PC-12; test: Neuroprotective activity in rat differentiated PC12 cells assessed as protection against H2O2-induced cell death at 10 uM treated 3 hrs before H2O2 challenge measured after 24 hrs by MTT assay relative to control; type: functional
How it was run: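 Rat PC12 cells grown in DMEM with 10% FBS and penicillin–streptomycin at 37 °C, 5% CO2, then differentiated with NGF (50 ng/ml) every other day for 6 days. Compounds (0.5–20 µM) were added 3 h before H2O2 (150 µM) and kept present for 24 h more. MTT reduction, formazan dissolved in DMSO, A550; % of control cells; mean ± S.D., n = 3.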

[8] = test system: PC-12; test: Neuroprotective activity in rat NGF treated differentiated PC12 cells assessed as restoration of H2O2-induced network changes at 10 uM treated 3 hrs before H2O2 challenge measured after 24 hrs by fluorescence microscopy analysis; type: functional, cell-based
How it was run: (§2)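 PC12 cells were differentiated with NGF 50 ng/ml for 6 days, pretreated 3 h with compound, then exposed to H2O2 150 μM for 24 h. Morphology was judged by microscopy: cell shape, attachment to the plate surface and inter-neuronal networks.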

[9] = test system: PC-12; test: Neuroprotective activity in rat differentiated PC12 cells assessed as protection against H2O2-induced cell death at 0.5 to 20 uM treated 3 hrs before H2O2 challenge measured after 24 hrs by MTT assay relative to control; type: functional, cell-based
How it was run: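 NGF-differentiated PC12 cells (50 ng/ml every other day, 6 days) were pretreated 3 h with compound at 0.5–20 μM, then given H2O2 150 μM with compound for a further 24 h. Viability by MTT: formazan in DMSO, A550, expressed as % of control cells; mean ± S.D., n = 3.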

[10] = test system: PC-12; test: Neuroprotective activity in rat NGF treated differentiated PC12 cells assessed as restoration of H2O2-induced neuronal shape change at 10 uM treated 3 hrs before H2O2 challenge measured after 24 hrs by fluorescence microscopy analysis; type: functional, cell-based; how it was run: as §2
[11] = test system: PC-12; test: Neuroprotective activity in rat NGF treated differentiated PC12 cells assessed as restoration of H2O2-induced detached from culture plate at 10 uM treated 3 hrs before H2O2 challenge measured after 24 hrs by fluorescence microscopy analysis; type: functional, cell-based; how it was run: as §2

Row | SMILES | fold change (FC) [1] | fold change (FC) [2] | Activity [3] [%] | Activity [4] [%] | Activity [5] | Activity [6] | Activity [7] [%] | Activity [8] | Activity [9] | Activity [10] | Activity [11]
1 | CCSc1nnc(-c2ccccc2)c(-c2ccccc2)n1 | 1.64 | 1.56 | 45 | 59 | Non-toxic | Non-toxic | 54 |  |  |  | 
2 | CCCCSc1nnc(-c2ccc(Cl)cc2)c(-c2ccc(Cl)cc2)n1 | 1.83 | 1.78 | 40 | 63 | Non-toxic | Non-toxic | 50 |  |  |  | 
3 | CCSc1nnc(-c2ccc(Cl)cc2)c(-c2ccc(Cl)cc2)n1 | 2 | 2 | 40 | 58 | Non-toxic | Non-toxic |  |  |  |  | 
4 | CCCSc1nnc(-c2ccc(Cl)cc2)c(-c2ccc(Cl)cc2)n1 | 1.92 | 1.89 | 40 | 60 | Non-toxic | Non-toxic | 45 |  |  |  | 
5 | CCCSc1nnc(-c2ccccc2)c(-c2ccccc2)n1 |  |  |  |  |  |  |  | inactive | inactive | inactive | inactive
6 | CSc1nnc(-c2ccc(Cl)cc2)c(-c2ccc(Cl)cc2)n1 | 4.59 | 4.04 | 20 | 88 | Non-toxic | Non-toxic | 83 | Active |  | Active | Active
7 | CSc1nnc(-c2ccccc2)c(-c2ccccc2)n1 | 1.91 | 1.79 | 35 | 53 | Non-toxic | Non-toxic | 47 |  |  |  | 
8 | CCCCSc1nnc(-c2ccccc2)c(-c2ccccc2)n1 |  |  |  |  |  |  |  |  | inactive |  | 
